# From ChEMBL document CHEMBL4219161, “New phenylaniline derivatives as modulators of amyloid protein precursor metabolism” (Bioorg Med Chem, 2018)
# What was measured:
# Type in all cases: cell-based
# [1] = biological target: T1, Amyloid-beta precursor protein (Homo sapiens, UniProt P05067); assay: Modulation of human wild-type APP695 expressed in SH-SY5Y cells assessed as increase in CTFalpha level at 3 uM measured after 24 hrs by Western blot analysis relative to chloroquine
# Procedure, shortened: (§1)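 SY5Y stably transfected with human APP695 (pcDNA3.1, G418-selected clone SY5Y-APPwt) was plated 24 h before treatment and exposed to compound for 24 h. Lysates were made in Laemmli buffer with protease inhibitors and sonicated. 20 µg protein/lane was run on 16% Tris-Tricine gel and blotted to PVDF. Blots were probed overnight at 4 °C with APP C-terminal (last 17 aa) rabbit antiserum 1:4000 and developed by chemiluminescence. Band area was quantified with H3 reprobe. Result is the fragment level ratio of compound to chloroquine, both at 3 µM; mean of ≥3 independent experiments.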
# [2] = Cytotoxicity against human SH-SY5Y cells after 72 hrs by MTT assay
# Procedure, shortened: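 SH-SY5Y cells grown in DMEM with 10% heat-inactivated FBS, 2 mM L-glutamine, non-essential amino acids and penicillin/streptomycin at 37 °C, 5% CO2. Cells were exposed to compounds at 100, 50, 10, 5, 1, 0.5, 0.1 and 0.05 µM, in under 0.1% DMSO, for 72 h. Growth was read by colorimetric MTT; CC50 taken as the concentration causing 50% cell death.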
# [3] = biological target: T1, Amyloid-beta precursor protein; assay: Modulation of human wild-type APP695 expressed in SH-SY5Y cells assessed as inhibition of amyloid beta (1 to 40 residues) production measured after 24 hrs
# Procedure, shortened: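 SY5Y-APPwt cells (stable human APP695 clone) were exposed to compound for 24 h. Conditioned medium was spun at 200×g, frozen at −80 °C and assayed by ELISA for Aβ1-40 or Aβ1-42, with samples in duplicate and experiments in triplicate. Values were normalised to untreated control set to 100%. IC50 is the concentration lowering secreted Aβ to 50% of basal; mean of ≥3 independent experiments.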
# [4] = biological target: T1, Amyloid-beta precursor protein; assay: Modulation of human wild-type APP695 expressed in SH-SY5Y cells assessed as increase in AICD level at 3 uM measured after 24 hrs by Western blot analysis relative to chloroquine; procedure, shortened: as §1
# [5] = biological target: T1, Amyloid-beta precursor protein; assay: Modulation of human wild-type APP695 expressed in SH-SY5Y cells assessed as increase in CTFalpha level at 10 uM measured after 24 hrs by Western blot analysis relative to chloroquine
# Procedure, shortened: (§2)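 Stable human APP695 SY5Y clone (SY5Y-APPwt) was treated with compound for 24 h and lysed in Laemmli buffer with protease inhibitors. 20 µg protein/lane was separated on 16% Tris-Tricine gel and transferred to PVDF. Blots were probed with rabbit antiserum against the APP C-terminal 17 residues (1:4000, overnight at 4 °C) and read by chemiluminescence with densitometric area-under-curve. H3 was used as reprobe.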
# [6] = biological target: T1, Amyloid-beta precursor protein; assay: Modulation of human wild-type APP695 expressed in SH-SY5Y cells assessed as increase in CTFalpha level at 10 uM measured after 24 hrs by Western blot analysis relative to amodiaquine; procedure, shortened: as §2
# [7] = biological target: T1, Amyloid-beta precursor protein; assay: Modulation of human wild-type APP695 expressed in SH-SY5Y cells assessed as increase in CTFalpha level at 3 uM measured after 24 hrs by Western blot analysis relative to amodiaquine; procedure, shortened: as §2
# [8] = biological target: T1, Amyloid-beta precursor protein; assay: Modulation of human wild-type APP695 expressed in SH-SY5Y cells assessed as increase in […] level at 3 uM measured after 24 hrs by Western blot analysis relative to amodiaquine; procedure, shortened: as §2
# [9] = biological target: T1, Amyloid-beta precursor protein; assay: Modulation of human wild-type APP695 expressed in SH-SY5Y cells assessed as increase in […] level at 10 uM measured after 24 hrs by Western blot analysis relative to amodiaquine; procedure, shortened: as §2
# T1 sequence (P05067 whole entry, the tested form may be a part): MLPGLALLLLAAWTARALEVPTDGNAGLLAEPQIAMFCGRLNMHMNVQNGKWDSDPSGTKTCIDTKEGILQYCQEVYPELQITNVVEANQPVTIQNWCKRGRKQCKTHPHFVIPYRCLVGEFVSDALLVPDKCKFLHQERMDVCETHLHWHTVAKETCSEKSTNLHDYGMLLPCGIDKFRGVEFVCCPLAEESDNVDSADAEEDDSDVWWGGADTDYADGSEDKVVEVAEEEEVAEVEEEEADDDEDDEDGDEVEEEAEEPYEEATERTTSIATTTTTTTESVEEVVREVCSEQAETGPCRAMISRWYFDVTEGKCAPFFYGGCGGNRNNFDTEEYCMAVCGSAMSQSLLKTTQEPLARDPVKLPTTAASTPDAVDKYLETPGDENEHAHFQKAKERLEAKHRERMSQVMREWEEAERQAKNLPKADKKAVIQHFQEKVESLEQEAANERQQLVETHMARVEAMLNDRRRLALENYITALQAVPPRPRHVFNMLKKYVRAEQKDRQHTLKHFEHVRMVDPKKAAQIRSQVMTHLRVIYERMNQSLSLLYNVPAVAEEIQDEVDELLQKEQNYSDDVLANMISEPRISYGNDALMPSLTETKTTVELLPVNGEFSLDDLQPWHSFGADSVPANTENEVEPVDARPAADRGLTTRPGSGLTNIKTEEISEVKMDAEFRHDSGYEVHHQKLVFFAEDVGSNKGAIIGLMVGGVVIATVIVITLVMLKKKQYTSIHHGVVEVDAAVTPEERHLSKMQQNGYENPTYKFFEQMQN
SMILES,fold change (FC) [1],CC50 at 72 h [2] [µM],IC50 [3] [µM],fold change (FC) [4],fold change (FC) [5],fold change (FC) [6],fold change (FC) [7],fold change (FC) [8],fold change (FC) [9]
CCN(CC)CCCC(C)Nc1ccnc2cc(Cl)ccc12 (stereo not drawn) [CHLOROQUINE],1,30,7,1,–,–,–,–,–
CCN(CC)Cc1cccc(Nc2ccnc3cc(Cl)ccc23)c1,0.6,12,4.5,0.5,–,–,–,–,–
O=C(NCCN1CCCCC1)c1cc(Nc2ccccc2CN2CCCCC2)cc(C(=O)NCCN2CCCCC2)c1,2.8,> 100,4.1,2.3,3,3,5.6 to 5.75,3.2 to 10,–
CN1CCN(Cc2ccccc2Nc2cc(C(=O)NCCN3CCCCC3)cc(C(=O)NCCN3CCCCC3)c2)CC1,–,> 100,> 10,–,–,–,–,–,–
c1ccc(-c2cc(CNCCN3CCCCC3)cc(CNCCN3CCCCC3)c2)c(CN2CCCCC2)c1,–,> 100,> 10,–,–,–,–,–,–
CN(C)Cc1ccccc1Nc1cc(CNCCN2CCCCC2)cc(CNCCN2CCCCC2)c1,–,> 100,> 10,–,–,–,–,–,–
O=C(NCCN1CCCCC1)c1cc(Nc2ccccc2CN2CCOCC2)cc(C(=O)NCCN2CCCCC2)c1,–,> 100,> 10,–,–,–,–,–,–
c1ccc(Nc2cc(CNCCN3CCCCC3)cc(CNCCN3CCCCC3)c2)c(CN2CCCCC2)c1,2.6,> 100,4.6,4,–,–,5.6 to 5.75,3.2 to 10,10
O=C(CN1CCCCC1)Nc1cc(CN2CCOCC2)cc(Nc2ccnc3cc(Cl)ccc23)c1,0.7,10,3.1,0.5,–,–,–,–,–
CN(C)CCNCc1cc(NC(=O)CN2CCCCC2)cc(Nc2ccnc3cc(Cl)ccc23)c1,1.7,15,2,2.3,–,–,–,–,–
CCN(CC)Cc1cc(NC(=O)CN2CCCCC2)cc(Nc2ccnc3cc(Cl)ccc23)c1,1.6,4,1.5,0.9,–,–,–,–,–
CN1CCN(Cc2ccccc2-c2cc(C(=O)NCCN3CCCCC3)cc(C(=O)NCCN3CCCCC3)c2)CC1,–,> 100,> 10,–,–,–,–,–,–
Clc1ccc2c(Nc3cc(CN4CCOCC4)cc(NCCN4CCCCC4)c3)ccnc2c1,1.2,10,2.5,1.2,–,–,–,–,–
CN1CCN(Cc2ccccc2Nc2cc(CNCCN3CCCCC3)cc(CNCCN3CCCCC3)c2)CC1,–,> 100,> 10,–,–,–,–,–,–
CCN(CC)Cc1cc(Nc2ccnc3cc(Cl)ccc23)ccc1O [AMODIAQUINE],0.5,10,4,0.4,–,–,–,–,–
CN(C)CCN(C)Cc1cc(NC(=O)CN2CCCCC2)cc(Nc2ccnc3cc(Cl)ccc23)c1,2.1,4,1.7,3.4,–,–,–,–,–
CN1CCN(c2cc(Nc3ccnc4cc(Cl)ccc34)cc(N3CCN(C)CC3)c2)CC1,1.4,> 15,2.3,1.1,–,–,–,–,–
Oc1c(CN2CCCC2)cc(Nc2ccnc3cc(Cl)ccc23)cc1CN1CCCC1,0.5,30,5.1,0.6,–,–,–,–,–
O=C(NCCN1CCCCC1)c1cc(C(=O)NCCN2CCCCC2)cc(-c2ccccc2CN2CCOCC2)c1,–,> 100,> 10,–,–,–,–,–,–
CN(C)Cc1ccccc1Nc1cc(C(=O)NCCN2CCCCC2)cc(C(=O)NCCN2CCCCC2)c1,1,> 100,8.2,3,–,–,–,–,–
CN1CCN(Cc2ccccc2-c2cc(CNCCN3CCCCC3)cc(CNCCN3CCCCC3)c2)CC1,–,> 100,> 10,–,–,–,–,–,–
CN(C)Cc1ccccc1-c1cc(C(=O)NCCN2CCCCC2)cc(C(=O)NCCN2CCCCC2)c1,–,> 100,> 10,–,–,–,–,–,–
CCN(CC)Cc1cc(NCCN2CCCCC2)cc(Nc2ccnc3cc(Cl)ccc23)c1,0.5,15,10,0.4,–,–,–,–,–
CN(C)Cc1ccccc1-c1cc(CNCCN2CCCCC2)cc(CNCCN2CCCCC2)c1,–,> 100,> 10,–,–,–,–,–,–
O=C(NCCN1CCCCC1)c1cc(C(=O)NCCN2CCCCC2)cc(-c2ccccc2CN2CCCCC2)c1,1.4,> 100,6.2,1.9,–,–,–,–,–
c1ccc(Nc2cc(CNCCN3CCCCC3)cc(CNCCN3CCCCC3)c2)c(CN2CCOCC2)c1,0.9,77,6.6,1.3,–,–,–,–,–
c1ccc(-c2cc(CNCCN3CCCCC3)cc(CNCCN3CCCCC3)c2)c(CN2CCOCC2)c1,–,> 100,> 10,–,–,–,–,–,–
